“And” between values parts separate entries of the source, which are not always exact repeats. Identical values can stand only once. Results filed as inconclusive are left out. The source made the active and inactive calls.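 Rule for the calls: active = luminescence drop with fitted half-effect dose at most ten times the top tested dose, in every repeat; inconclusive = repeats disagree, flat moderate inhibition, or unreliable curve fit; inactive = every repeat flat, too weak, or signal rising.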

The first experiment concerns HMLE_shECad viability, CellTiter-Glo luminescence, 72 h. The experiment can be described thus: killing of E-cadherin-knockdown HMLE cells – cell-based, CellTiter-Glo luminescence, primary HTS retest, dry powder, set 5, dose response (AID 504535).
Conditions: not given
The gist of the method: (§1)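 System: HMLE_shECad model of breast cancer stem cells | Amount: 2000 cells per well | Buffer or medium: Serum-free CSC medium | Dosing: 100 nL pinned compound | Schedule: About 72 h compound exposure at 37 °C, 5% CO2 | Detection: CellTiter-Glo ATP luminescence, reagent diluted 1:3 in PBS | Read-out basis: Cell viability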
As to `O=C(Nc1nc(C(F)(F)F)cs1)c1ccc(COc2ccccc2)o1`, the AC50 is 13.2 µM.

Take `Cc1csc(NC(=O)c2ccc(CCc3ccccc3)o2)n1`: the half-maximal activity concentration (AC50) was 0.895 µM.

On to `N#Cc1ccc(/C=C/C(=O)NC2=NCCS2)cc1`, for which the AC50 was 29.2 µM.

Turning to `Cc1cc(Br)ccc1OCC(=O)N/N=C/c1ccc[nH]1`, the AC50 was 3.76 µM.

`CC(C)Cc1ccc(/C=C/C(=O)NC2=NCCS2)cc1`: the AC50 is 0.57 µM.

Regarding `CC(C)c1ccc(/C=C/C(=O)Nc2cncs2)cc1`, the AC50 was 11.4 µM.

Consider `CCc1ccc(/C=C/C(=O)NC2=NCCS2)cc1`, for which the AC50 was 1.67 µM.

Consider `Cc1csc(NC(=O)c2ccc(COc3ccccn3)o2)n1`, for which the AC50 was 17.8 µM.

Take `CC(C)c1ccc(/C=C/C(=O)N(C)C2=NCCS2)cc1`: the AC50 was 21.2 µM.

Turning to `CC(C)c1ccc(/C=C/C(=O)NC2=NCCS2)cc1`, the AC50 is 2.97 µM.

Regarding `COc1cccc(OCc2ccc(C(=O)Nc3nc(C)cs3)o2)c1`, the AC50 was 0.348 µM.

Consider `Cc1csc(NC(=O)c2ccc(CNc3ccccc3)o2)n1`, for which the AC50 was 0.676 µM.

Take `O=C(COc1c(Cl)cc(Cl)cc1Cl)N/N=C/c1ccc[nH]1`: the AC50 is 1.44 µM.

In the case of `Cc1csc(NC(=O)c2ccc(COC3CCCCC3)o2)n1`, the AC50 was 17 µM.

In the case of `Cc1ccc(OCc2ccc(C(=O)Nc3nc(C)cs3)o2)cc1`, the AC50 is 2.51 µM.

`N#Cc1csc(NC(=O)c2ccc(COc3ccccc3)o2)n1`: the AC50 was 18.1 µM.

Take `Cc1cc(C)c(OCC(=O)N/N=C/c2ccc[nH]2)c(C)c1`: the AC50 was 9.43 µM.

Regarding `Cc1csc(NC(=O)c2ccc(COCc3ccccc3)o2)n1`, the AC50 is 6.04 µM.

In the case of `Cc1cccc(OCc2ccc(C(=O)Nc3nc(C)cs3)o2)c1`, the AC50 is 0.259 µM and 0.332 µM.

System in a further experiment: not listed separately
The description is as above. The following applies: HMLE_shECad viability, CellTiter-Glo luminescence, 72 h; at 19.5 µM (top of the series). The gist of the method:
as §1
(In general: In ATP-based viability assays light output follows the ATP content of the culture.)
`CCN(CC)C(=O)c1ccc(COc2ccccc2)o1`: the activity change, negative = inhibition is 8.61% (inactive).

With `C/C(=C\C(=O)NC1=NCCS1)c1ccc(CC(C)C)cc1`, the activity change, negative = inhibition was 3.46% (inactive).

With `Cn1c(C(=O)NC2=NCCS2)cc2ccccc21`, the activity change, negative = inhibition was -9.82% (inactive).

With `CNC(=O)c1csc(NC(=O)c2ccc(COc3ccccc3)o2)n1`, the activity change, negative = inhibition is -8.68% (inactive).

As for `COCc1ccc(C(=O)Nc2nc(C)cs2)o1`, the activity change, negative = inhibition was 1.05% (inactive).

As for `Cc1csc(NCc2ccc(COc3ccccc3)o2)n1`, the activity change, negative = inhibition was -11.4% (inactive).

Turning to `CC(C)NC(=O)c1ccc(COc2ccccc2)o1`, the activity change, negative = inhibition is -14.2% (inactive).

For the compound `Cc1csc(NC(=O)c2ccc(COc3cccc(S(C)(=O)=O)c3)o2)n1`, the activity change, negative = inhibition is -13.6% (inactive).

`C/C(=C\C(=O)NC1=NCCS1)c1ccc(C)cc1`: the activity change, negative = inhibition was -1.94% (inactive).

Take `O=C(Nc1nncs1)c1ccc(COc2ccccc2)o1`: the activity change, negative = inhibition was -7.89% (inactive).

Staying with this experiment, now noted: HMLE_shECad viability, CellTiter-Glo luminescence, 72 h; at 30 µM (top of the series).
With `Cc1ccc2cc(C(=O)NC3=NCCS3)n(C)c2c1`, the activity change, negative = inhibition was -12.6% (inactive).

In general, AC50 refers to the concentration giving half of the maximal activity seen.

(Values after PubChem BioAssay AID504535 (Broad Institute, 2011).)
